The nature of series [1]: AUC (0 to infinity) in rat at 10 mg/kg, iv. To be noted: plasma. Format: ADME, organism-based. Also noted: time infinity, dose 10 mg/kg, route intravenous. In outline: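 Rats, n=5, given 10 mg/kg IV via femoral vein catheter. Vehicle was 2% ethanol/saline or 30% DMSO/30% propylene glycol/20% PEG 3000/20% saline, depending on compound. Plasma sampled 0–48 h and urine collected in intervals to 48 h; both assayed by LC-MS/MS after acetonitrile precipitation. Non-compartmental analysis: CL = dose/AUC0-∞; fe = cumulative unchanged urinary amount/dose.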

Series [2] is filed under the species Rattus norvegicus. Put plainly: Half life in rat. It is filed as ADME, organism-based. The note with it: in vivo.
Series [3] is described as follows: Volume of distribution in rat. It is filed as ADME, organism-based. The note with it: in vivo. In outline:
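Plasma concentration–time data from rats (n=5) after IV 10 mg/kg or oral 100 mg/kg. Samples taken 0.25–48 h and measured by LC-MS/MS. Non-compartmental analysis; Vd calculated as AUMC0-∞ × dose divided by the square of AUC0-∞.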

The species named for series [4] is Rattus norvegicus. The experiment in a line: Clearance in rat. It is filed as ADME, organism-based. To be noted: in vivo.
A short description of series [5]: Cmax in rat at 10 mg/kg, iv. It is filed as ADME, organism-based. To be noted: in vivo. Also noted: dose 10 mg/kg, route intravenous. In outline:
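Rats (n=5) given 10 mg/kg IV via femoral vein catheter. Vehicle was 2% ethanol/saline or 30% DMSO/30% propylene glycol/20% PEG 3000/20% saline, depending on compound. Serial plasma sampled 0–48 h and assayed by LC-MS/MS after acetonitrile precipitation. Cmax read by visual inspection of the concentration–time curve.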

The nature of series [6]: Drug excretion in rat urine. Format: ADME. The note with it: read-out: Drug excretion.
Series [7] in a line: Oral bioavailability in rat. Format: ADME, organism-based. The note with it: in vivo.

In turn, `CC1COc2c(N3CCN(C)CC3)c(F)cc3c(=O)c(C(=O)O)cn1c23` (configuration not stated) [OFLOXACIN] yielded an AUC(0-inf) in series [1] of 6100 ng·h/mL. In series [2], this compound registered a t1/2 of 1.5 h. This compound also yielded a Vd in series [3] of 0.99 L/kg. Besides, the CL in series [4] is 14.3 mL/min/kg. The same compound yielded a maximum concentration (Cmax) in series [5] of 10900 ng/mL. Further, the dose excreted in series [6] stood at 46%. The bioavailability in series [7] came to 78%.

The record behind these values is ChEMBL document CHEMBL2146426, “Antitubercular nitrofuran isoxazolines with improved pharmacokinetic properties” (Bioorg Med Chem, 2012).
